Drawing on PubChem BioAssay, this text covers viability, differential viability (reversal) and inhibition for 18 compounds.

A short description of experiment [1]: reduced viability of SK-BR-3 breast cancer cells – cell-based, 24 h, human, pilot screen (AID 572;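 active = viability at or below 10% of carrier control in both of two separate runs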;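 note: compound exposure lasted between 18 and 24 h rather than exactly 24 h; 100% = carrier-treated control wells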). The conditions noted are these: SK-BR-3 viability, CellTiter-Glo luminescence, at 10 µM, stronger effect = lower value.
Experiment [2] in a line: HUVEC growth inhibition – cell-based, human, primary screen (AID 575;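 active = viability at or below 30% in both replicate assays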;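 note: 100% = median of untreated cell wells with 0.1% DMSO on each plate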). The conditions noted are these: HUVEC proliferation, CellTiter-Glo luminescence, 72 h; at 10 µM; stronger effect = lower value. A digest of the protocol: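 system = HUVEC primary cells | amount = 1250 cells/well | buffer or medium = supplemented EBM, 2% fetal bovine serum | dosing = single-point 10 µM, DMSO 0.1% final | times = 72 h compound incubation | detection = CTG luminescence | read-out = % viability relative to median vehicle-well signal on each plate | control set = vehicle and MePR control wells | format = collagen-coated 384-well format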

Experiment [3] is described as follows: H69AR cell proliferation blockers – human, duplicate replicates, primary screen (AID 580).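 Note: 100% = mean luminescence of untreated wells and 0% = no signal.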 The note with it: H69AR lung tumor cells viability, ATP luminescence, 72 h; at 10 µM; stronger effect = lower value.
The nature of experiment [4]: MRP1 drug-resistance reversers in H69AR cells – cell-based, doxorubicin co-treatment, pilot screen (AID 601;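 active = viability loss from added drug above about 55%, and viability with drug at most 40%, in both replicates, limit read from the data, passing the limit was not always enough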). The note with it: CellTiter-Glo, 72 h, at 10 µM; for differential viability (reversal): stronger effect = higher value.
Experiment [5] is described as follows: yeast transport mutant growth inhibition pilot in 384-well plates, post-Golgi transport modulator project (AID 636; in the data active = inhibition above about 31%). The note with it: absorbance 615 nm, about 18 h, stronger effect = higher value.
The nature of experiment [6]: growth suppression of yeast trafficking mutant, preliminary HTS, modulators of trafficking downstream of Golgi apparatus project, 1536-format plate, OD 615 nm (AID 637; in the data active = inhibition above about 30%). The note with it: yeast transport mutant growth, absorbance 615 nm, 18 h; stronger effect = higher value.
The mark [7] stands for this setting: H69AR cells + 2 uM doxorubicin, measured here: viability with 2 uM doxorubicin, stronger effect = lower value.
Setting [8] is: H69AR cells, compound alone cytotoxicity.

The source made the active and inactive calls.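 Rule for the calls, unless noted: active = viability at or under a set limit in both replicates, limit being median viability minus 3 SD (cut at about 48% in these data, passing the limit was not always enough); inconclusive = at or under the limit in just one replicate; inactive = at or above the limit in both replicates.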

By viability is commonly meant a read-out of living cells in per cent, often relative to untreated cells. As a reminder, the inhibition is the relative decrease from the control value, in per cent. As for `c1coc(CN2CN=C(Nc3nc4ccccc4s3)NC2)c1`, the viability in experiment [1] was 91% (inactive); in experiment [2] it was 115% (inactive); in experiment [3] it was 96.4% (inactive); in experiment [4] (setting [7]) it was 96.5%; in experiment [4] (setting [8]) it was 96.4%. Also, the differential viability (reversal) in experiment [4] (H69AR cells + 2 uM doxorubicin) was -0.14% (inactive). In addition, the inhibition in experiment [5] was -2.3% (inactive); in experiment [6], -4.18% (inactive).
As to `CC(c1ccco1)N(Cc1ccco1)C(=O)Nc1ccccc1` (centres undefined), the viability in experiment [1] is 108% (inactive); in experiment [2], 76.3% (inactive); in experiment [3] it was 91.2% (inactive); in experiment [4] (setting [7]), 67.6%; in experiment [4] (setting [8]) it was 91.2%. Moreover, the differential viability (reversal) in experiment [4] (H69AR cells + 2 uM doxorubicin) is 23.7% (inactive). The inhibition was 1.69% (inactive) in experiment [5] and 6.72% (inactive) in experiment [6].
Regarding `O=C(O)c1ccc(CSc2ncn[nH]2)cc1`, the viability is 107% (inactive) in experiment [1]; 105% (inactive) in experiment [2]; 94.4% (inactive) in experiment [3]; 101% in experiment [4] (setting [7]); 94.4% in experiment [4] (setting [8]). The differential viability (reversal) in experiment [4] (H69AR cells + 2 uM doxorubicin) was -6.27% (inactive). The inhibition in experiment [5] was -6.16% (inactive); in experiment [6], 0.55% (inactive).
Regarding `COc1cccc(CC(=O)Nn2c(C)nc3ccccc3c2=O)c1`, the viability is 83% (inactive) in experiment [1]; 115% (inactive) in experiment [2]; 99.3% (inactive) in experiment [3]; 87.5% in experiment [4] (setting [7]); 99.3% in experiment [4] (setting [8]). Also, the differential viability (reversal) in experiment [4] (H69AR cells + 2 uM doxorubicin) is 11.8% (inactive). Besides, the inhibition in experiment [5] was -3.07% (inactive); in experiment [6], -5.27% (inactive).
As to `O=C(C1CCN(C2CC(=O)N(c3ccc(F)cc3)C2=O)CC1)N1CCOCC1` (centres undefined), the viability in experiment [1] was 106% (inactive); in experiment [2], 105% (inactive); in experiment [3], 101% (inactive); in experiment [4] (setting [7]), 96.2%; in experiment [4] (setting [8]) it was 101%. In addition, the differential viability (reversal) in experiment [4] (H69AR cells + 2 uM doxorubicin) is 4.69% (inactive). Moreover, the inhibition in experiment [5] is -1.43% (inactive); in experiment [6], 4.43% (inactive).
With `COc1ccc(-c2nnn(CC(=O)c3ccc4c(c3)OCCO4)n2)cc1OC`, the viability was 92% (inactive) in experiment [1]; 73.8% (inactive) in experiment [2]; 81.5% (inactive) in experiment [3]; 73.7% in experiment [4] (setting [7]); 81.5% in experiment [4] (setting [8]). The differential viability (reversal) in experiment [4] (H69AR cells + 2 uM doxorubicin) is 7.78% (inactive). For the same compound, the inhibition in experiment [5] is -7.26% (inactive); in experiment [6] it was 0% (inactive).
For the compound `O=S(=O)(c1cccs1)N1CCN(Cc2nc3ccccc3s2)CC1`, the viability was 87% (inactive) in experiment [1]; 72.1% (inactive) in experiment [2]; 84.9% (inactive) in experiment [3]; 101% in experiment [4] (setting [7]); 84.9% in experiment [4] (setting [8]). The differential viability (reversal) in experiment [4] (H69AR cells + 2 uM doxorubicin) is -16.2% (inactive). The inhibition is 4.79% (inactive) in experiment [5] and 30.2% (active) in experiment [6].
`CC(C)NC(=O)Nc1cccs1`: the viability is 115% (inactive) in experiment [1]; 99.5% (inactive) in experiment [2]; 92.1% (inactive) in experiment [3]; 95.6% in experiment [4] (setting [7]); 92.1% in experiment [4] (setting [8]). For the same compound, the differential viability (reversal) in experiment [4] (H69AR cells + 2 uM doxorubicin) is -3.51% (inactive). Further, the inhibition was 2.47% (inactive) in experiment [5] and -0.82% (inactive) in experiment [6].
For `CCOC(=O)C1(c2ccccc2)NC(c2ccc(N(C)C)cc2)C2C(=O)N(C)C(=O)C21` (centres undefined), the viability in experiment [1] is 82% (inactive); in experiment [2], 104% (inactive); in experiment [3] it was 94.4% (inactive); in experiment [4] (setting [7]) it was 65.2%; in experiment [4] (setting [8]), 94.4%. For the same compound, the differential viability (reversal) in experiment [4] (H69AR cells + 2 uM doxorubicin) was 29.2% (inactive). Moreover, the inhibition in experiment [5] was -8.11% (inactive); in experiment [6], -6.73% (inactive).
On to `CCn1c(=O)c2cc(S(=O)(=O)NCc3ccccc3)ccc2n(CC)c1=O`, for which the viability in experiment [1] is 93% (inactive); in experiment [2] it was 62.8% (inactive); in experiment [3], 19.4% (active); in experiment [4] (setting [7]), 96.5%; in experiment [4] (setting [8]), 19.4%. The differential viability (reversal) in experiment [4] (H69AR cells + 2 uM doxorubicin) was -77.1% (inactive). In addition, the results for the inhibition in experiment [5] and in experiment [6] were -1.3% (inactive) and 18.7% (inactive), respectively.
In the case of `Cc1cc(N2CCN(C3CCCC3)CC2)n2c(nc3ccccc32)c1C#N`, the viability in experiment [1] is 78% (inactive); in experiment [2], 96.8% (inactive); in experiment [3] it was 91.4% (inactive); in experiment [4] (setting [7]), 63.3%; in experiment [4] (setting [8]) it was 91.4%. Besides, the differential viability (reversal) in experiment [4] (H69AR cells + 2 uM doxorubicin) is 28.1% (inactive). The inhibition in experiment [5] is -2.19% (inactive); in experiment [6], 2.42% (inactive).
Consider `c1cc(C(c2nnnn2C2CCCC2)N2CCOCC2)ccn1` (centres undefined), for which the viability in experiment [1] is 96.5% (inactive); in experiment [2], 104% (inactive); in experiment [3], 91.9% (inactive); in experiment [4] (setting [7]), 92.2%; in experiment [4] (setting [8]), 91.9%. Further, in experiment [4] (H69AR cells + 2 uM doxorubicin), the differential viability (reversal) was -0.285% (inactive). The inhibition in experiment [5] is -8.22% (inactive); in experiment [6], 0.16% (inactive).
Consider `O=C(Nc1ncnc2sc3c(c12)CCC3)c1ccco1`, for which the viability in experiment [1] was 81% (inactive); in experiment [2] it was 94% (inactive); in experiment [3], 80.1% (inactive); in experiment [4] (setting [7]), 83%; in experiment [4] (setting [8]) it was 80.1%. In addition, the differential viability (reversal) in experiment [4] (H69AR cells + 2 uM doxorubicin) was -2.91% (inactive). Moreover, the inhibition in experiment [5] was -4.73% (inactive); in experiment [6], 0.55% (inactive).
As for `COc1ccccc1NC(=O)CSc1nnc(Cn2nnc(-c3ccccc3)n2)n1-c1ccccc1`, the viability is 63% (inactive) in experiment [1]; 88.7% (inactive) in experiment [2]; 87.4% (inactive) in experiment [3]; 92.8% in experiment [4] (setting [7]); 87.4% in experiment [4] (setting [8]). In addition, in experiment [4] (H69AR cells + 2 uM doxorubicin), the differential viability (reversal) was -5.36% (inactive). Moreover, the figures for the inhibition in experiment [5] and in experiment [6] were -5.75% (inactive) and -1.45% (inactive), respectively.
As to `COc1ccc(OC)c(NC(=O)C2C3CC4OC(=O)C2C4C3)c1` (centres undefined), the viability in experiment [1] is 103% (inactive); in experiment [2], 102% (inactive); in experiment [3], 98.3% (inactive); in experiment [4] (setting [7]) it was 90%; in experiment [4] (setting [8]), 98.3%. In addition, the differential viability (reversal) in experiment [4] (H69AR cells + 2 uM doxorubicin) was 8.29% (inactive). The inhibition was -6.89% (inactive) in experiment [5] and -4% (inactive) in experiment [6].
With `COC(=O)c1[nH]c2ccc(C)cc2c1NC(=O)CN1CCN(C(=O)c2ccccc2)CC1`, the viability in experiment [1] is 130% (inactive); in experiment [2] it was 94% (inactive); in experiment [3] it was 78.4% (inactive); in experiment [4] (setting [7]), 44.9%; in experiment [4] (setting [8]), 78.4%. In addition, the differential viability (reversal) in experiment [4] (H69AR cells + 2 uM doxorubicin) was 33.4% (inactive). Besides, the results for the inhibition in experiment [5] and in experiment [6] were -4.67% (inactive) and -0.36% (inactive), respectively.
`CN(C)CCC=C1c2ccccc2CCc2ccccc21`: the viability was 95% (inactive) in experiment [1]; 60.6% (inactive) in experiment [2]; 82.3% (inactive) in experiment [3]; 74.3% in experiment [4] (setting [7]); 82.3% in experiment [4] (setting [8]). Further, in experiment [4] (H69AR cells + 2 uM doxorubicin), the differential viability (reversal) was 8.06% (inactive). Besides, the results for the inhibition in experiment [5] and in experiment [6] were -3.12% (inactive) and -1.67% (inactive), respectively.
`N#Cc1ccc(CSc2nnc(-c3ccccn3)n2-c2ccccc2)cc1`: the viability in experiment [1] was 62% (inactive); in experiment [2], 93.5% (inactive); in experiment [3], 95.1% (inactive); in experiment [4] (setting [7]) it was 89.1%; in experiment [4] (setting [8]) it was 95.1%. The differential viability (reversal) in experiment [4] (H69AR cells + 2 uM doxorubicin) was 6.06% (inactive). Further, the inhibition in experiment [5] was -7.67% (inactive); in experiment [6] it was -1.09% (inactive).
